High-throughput results (PubChem)
CHT PAM: allosteric activators of human choline transporter CHT. CHT-expressing cells, membrane potential dye, choline EC20; hits give high values; LV-AA mutant CHT in HEK293 cells. B-score at 10 µM. 0.49% of 310,000 active;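 active = initial fluorescence not abnormally high and integrated response B-score, plate-corrected, over 3 SD above library mean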
Target sequence (Q9GZV3 whole entry, looked up): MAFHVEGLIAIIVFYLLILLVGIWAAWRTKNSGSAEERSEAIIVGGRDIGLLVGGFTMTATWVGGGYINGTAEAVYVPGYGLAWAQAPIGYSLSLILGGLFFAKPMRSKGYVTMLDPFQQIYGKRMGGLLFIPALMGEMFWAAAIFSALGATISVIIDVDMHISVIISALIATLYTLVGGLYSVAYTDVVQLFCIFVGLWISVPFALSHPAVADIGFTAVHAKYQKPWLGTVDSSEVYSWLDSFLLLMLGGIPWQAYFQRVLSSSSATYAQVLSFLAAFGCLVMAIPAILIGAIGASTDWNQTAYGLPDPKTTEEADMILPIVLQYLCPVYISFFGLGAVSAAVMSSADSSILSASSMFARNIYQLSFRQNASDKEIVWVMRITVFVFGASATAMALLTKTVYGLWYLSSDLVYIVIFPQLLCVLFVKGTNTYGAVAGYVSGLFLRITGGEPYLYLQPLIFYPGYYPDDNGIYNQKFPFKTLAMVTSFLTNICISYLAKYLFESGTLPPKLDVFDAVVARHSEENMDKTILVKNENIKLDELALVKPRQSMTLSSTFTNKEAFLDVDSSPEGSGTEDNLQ
HSF1 inhib: HSF1 inhibition; NIH3T3-HGL HSE-luciferase, MG132-induced, luminescence 8 h; hits give low values; activity change, negative = inhibition, % at 7.5 µM (by protocol); 0.77% of 300,000 active; AID 2098;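 active = more than half of replicate wells show activity change below -50%, luminescence cut by over half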;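 note: luciferase reports HSF-1 transcriptional activity via heat shock element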
HSF-1 act: increases HSF-1 driven luciferase reporter signal; activation, % at 9 µM; 1.7% of 300,000 active; NIH3T3-HGL HSF-1 luciferase reporter, MG132, 8 h; 100% = twice DMSO control signal;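 active = mean replicate activation of at least 50% with a set share of replicates each reaching 50%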
Lipid droplet: modulators of hepatic lipid droplet formation; inhibition, % at 6.5 µM; 0.4% of 240,000 active; AML12 mouse hepatocytes, oleate lipid droplets, BODIPY imaging;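 active = lipid droplet intensity inhibited by at least 50%, with more than 500 cells counted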
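Assay system: AML12 hepatocytes (mouse) / Also added: 100 µM oleic acid challenge / Times: overnight treatment with compound plus oleate / Detection: high-content imaging of BODIPY-stained droplets and DAPI nuclei / Evaluation: % inhibition of lipid droplet signal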
CHT inh: inhibitors of human choline transporter CHT. Q9GZV3. CHT-expressing cells, membrane potential dye, choline response; hits give low values. B-score at 10 µM. 0.86% of 310,000 active. AID 488975;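 active = B-score over 3 SD under the library average, and starting fluorescence ratio not unusually high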;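 note: choline stimulus applied at its EC90 after an EC20 pre-addition; B-score computed on integrated fluorescence ratio after choline addition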
PHOSPHO1 block: inhibitors of human PHOSPHO1 phosphatase. Q8TCT1. recombinant PHOSPHO1, absorbance phosphatase assay. inhibition, % at 13.3 µM. 1.1% of 290,000 active. AID 1565; in the data active = inhibition above about 60%
A number is an active result; n = inactive; x = not tested or not shown. An excerpt weighted towards active compounds, which were near 4.9% of everything screened.

SMILES | CHT PAM | HSF1 inhib | HSF-1 act | Lipid droplet | CHT inh | PHOSPHO1 block
CCn1c(COc2cccc(C)c2)nnc1SCC(=O)CC(=O)Nc1ccccc1OC | n | x | x | x | n | 93
CC(=O)c1ccc(NC(=O)C(C)n2nc(-c3ccccc3)c3cc(Cl)ccc32)cc1 (configuration not stated) | n | -66.8 | n | n | n | n
Clc1ccccc1CSc1nnc(-c2ccccn2)n1Cc1ccco1 | n | n | 120 | x | n | n
CN1CCN(C(=O)c2cc(COc3ccccc3)on2)[C@@H](c2ccccc2)C1 | n | n | n | n | n | n
O=C(COc1ccc(/C=N/NC(=O)c2cc3ccccc3o2)cc1Cl)Nc1ccccc1 | n | n | n | n | n | n
CCN(C(=O)COC(=O)c1cc(-c2ccc3cc(OC)ccc3c2)nc2ccccc12)C1CCS(=O)(=O)C1 (configuration not stated) | n | n | 70.5 | n | n | n
CCCCC(=O)Nc1cccc(NC(=O)c2cccc(Br)c2)c1 | n | -62.3 | n | n | n | n
C=C[C@@]1(C)CC(=O)[C@]2(O)[C@@]3(C)[C@@H](O)CCC(C)(C)[C@@H]3[C@H](O)[C@H](OC(C)=O)[C@@]2(C)O1 | n | n | n | x | -6.4 | x
CC(=O)Nc1ccc(NC(=S)NC(=O)/C=C/c2ccc(Cl)cc2)cc1 | n | n | n | n | n | n
CCc1ccc(O)c(CNCCNCc2cc(CC)ccc2O)c1 | n | n | n | x | -6.82 | x
COc1ccc(C2=NOC(c3nnc(-c4ccccc4)o3)C2)cc1 (configuration not stated) | n | n | n | x | n | x
CN(C(=O)COC(=O)c1ccc(F)c(S(=O)(=O)N2CCOCC2)c1)C1CCS(=O)(=O)C1 (configuration not stated) | n | n | n | x | n | x
O=C(OCC(=O)N1CCCC1=O)c1nc(Cl)c(Cl)c(Cl)c1Cl | n | n | n | n | -5 | n
O=C(Nc1ccc(Cl)cc1)N1CCN(C(=O)C2CCCO2)CC1 (configuration not stated) | n | n | n | n | n | 63
Cc1cc(NC(=O)CSc2nc3c(sc4ccccc43)c(=O)n2CCCN2CCOCC2)n[nH]1 | n | n | 64.1 | x | n | n
O=C(O)CSc1nc(-c2ccc(Cl)cc2)nc2c1oc1ccccc12 | n | n | n | n | n | n
COc1ccc(C(C#N)=C2C=CC(=NO)C=C2)cc1 | n | n | 167.6 | n | n | n
Cc1nc2ncccn2c1-c1csc(Nc2ccc(O)cc2)n1 | x | n | n | n | x | n
CCc1cccc(CC)c1NC(=S)N1CCn2cccc2C1c1cccnc1 (configuration not stated) | n | -54.8 | n | n | n | n
CC(CCN(C)C)OC(=O)c1ccc(C(C)c2ccccc2)o1 (configuration not stated) | n | n | n | x | n | n
OCCN1C2=NCCCN2c2ccccc21 | n | n | n | n | n | n
Fc1ccc(/C=N/NC(=S)Nc2ccc(Cl)cc2)cc1F | n | n | 56 | n | n | n
Cc1cc(Cl)ccc1OCCCC(=O)N1CCOCC1 | n | -64.9 | n | x | n | n
CCc1ccc(C(=O)N/N=C(\C)c2cccnc2)s1 | n | n | n | n | n | n
O=C(CSc1ccc([N+](=O)[O-])cn1)Nc1nccs1 | n | n | n | n | n | n
SMILES | CHT PAM | HSF1 inhib | HSF-1 act | Lipid droplet | CHT inh | PHOSPHO1 block
C/C(=N/OC(=O)c1c(-c2ccccc2Cl)noc1C)c1cnccn1 | n | n | n | n | n | n
O=C(/C=C/c1ccccc1)Nc1cccc(C(=O)O)c1 | n | -78.2 | n | n | n | n
CCOC(=O)CSc1cc(-c2ccccc2)nc2ncnn12 | n | n | 75 | n | n | n
Sc1oc(-c2ccccc2)cc1C=Nc1ccccc1 | n | n | n | n | n | 90.9
O=C(CSc1nnc(-c2ccc(F)cc2)c2ccccc12)Nc1ccccc1 | n | n | 82.7 | n | n | n
N#CC1=C2SCN(Cc3ccccc3)CN2C(=O)CC1c1ccc2c(c1)OCO2 (configuration not stated) | n | n | n | n | n | 63.2
CCCCSc1nnc2c(n1)OC(C(=O)c1ccccc1)Nc1ccccc1-2 (configuration not stated) | x | n | n | n | x | 90.2
CC1CCCCC1NC(=O)CCc1nc2sc3c(c2c(=O)[nH]1)CCCC3 (configuration not stated) | n | n | n | x | n | x
CC[C@@]1(O)C(=O)OCc2c1cc1n(c2=O)Cc2cc3c(CN(C)C)c(O)ccc3nc2-1 | n | n | n | x | n | x
COc1ccccc1NC(=O)c1ccc(COc2ccccc2OC)o1 | n | n | n | n | n | n
COc1ccc(C(=O)NC2(C(F)(F)F)NC(=O)N(CCCc3ccccc3)C2=O)cc1OC (configuration not stated) | n | n | n | n | n | n
CC1=C([N+](=O)[O-])C(c2ccccc2Cl)NC(=O)N1C (configuration not stated) | n | n | n | n | n | 60
O=C(NC1CC2CCCC(C1)N2C1CC1)NC12CC3CC(CC(C3)C1)C2 (configuration not stated) | x | x | x | n | x | n
O=C(CCl)N1N=C(c2ccco2)CC1c1ccco1 (configuration not stated) | n | n | n | n | n | n
O=C(NC(=S)N1CCCCCC1)C1CC1 | n | n | n | n | n | n
N#CC1=C(SCc2ccccc2)NC2=C(C(=O)CCC2)C1c1ccc2c(c1)OCO2 (configuration not stated) | n | n | n | x | n | 93
Cc1ccc(S(=O)(=O)C(CCC(=O)N2CCOCC2)S(=O)(=O)c2ccc(C)cc2)cc1 | n | n | n | x | n | n
CCCc1cc(=O)[nH]c(SCC(=O)c2cc(C)n(CCOC)c2C)n1 | n | n | n | x | n | n
Cc1cc(C)nc(SC2=CS(=O)(=O)c3ccccc32)n1 | n | n | n | n | n | n
COc1ccc(S(=O)(=O)N2CCCCC2)cc1NC(=O)c1ccc2c(c1)OCO2 | n | n | n | n | n | n
CCCCC(=O)Nc1cccc(C(=O)Nc2ccccc2C(=O)O)c1 | n | n | n | n | n | n
O=C(Nc1ccc2nc3n(c(=O)c2c1)CCCCC3)c1cc([N+](=O)[O-])ccc1F | n | -67.6 | n | n | n | n
CCSC1=C(C#N)C(c2ccc3c(c2)OCO3)C2=C(CCCC2=O)N1 (configuration not stated) | n | n | n | n | n | n
CC(C)(C)CC(=O)NCc1cccs1 | n | n | n | n | n | 60.0
COc1ccc(/C=C/C(=O)c2ccc(C)c([N+](=O)[O-])c2)cc1O | n | n | 67 | n | n | n
SMILES | CHT PAM | HSF1 inhib | HSF-1 act | Lipid droplet | CHT inh | PHOSPHO1 block
N#CC1=C2SCN(Cc3ccccc3)CN2C(=O)CC1c1cccs1 (configuration not stated) | n | n | n | x | n | 67.5
Cc1ccc2nc3sc(C(=O)N4CCOCC4)c(N)c3cc2c1 | n | n | n | x | n | 85.6
COc1ccccc1-c1cc(C(F)(F)F)nc(S(=O)(=O)CCCC(=O)N2CCCCC2C)n1 (configuration not stated) | n | n | 79 | x | n | n
CN(c1ccc(C(=O)N2CCOCC2)cc1)S(=O)(=O)c1cccs1 | n | n | n | n | n | n
CCC(=O)N1CCN(c2ccc(NC(=O)c3ccc(N4CCCC4)c([N+](=O)[O-])c3)cc2)CC1 | n | n | n | n | n | n
COc1cccc(/C=C/C(=O)NCc2ccc3c(c2)OCO3)c1 | n | -84.9 | n | n | n | n
